From ChEMBL document CHEMBL2176950, “A frozen analogue approach to aminopyridinylimidazoles leading to novel and promising p38 MAP kinase inhibitors” (J Med Chem, 2012)
pIC50: −log10 of the molar value. Active and inactive are the calls of the source. The calls are words filed in the database; no cut-off is given here.

Columns and labels:
[1] = molecular target: T1, Mitogen-activated protein kinase 14 (Homo sapiens, UniProt Q16539); assay: Ratio of SB203580 IC50 to compound IC50 for inhibition of p38alpha MAPK
Outline: (§1)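 p38 MAPK activity assay run by a previously published protocol. IC50 given as mean with SEM from three experiments. The activity coefficient is the IC50 of the SB203580 reference divided by the IC50 of the test compound.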

[2] = molecular target: T1, Mitogen-activated protein kinase 14; assay: Inhibition of p38alpha MAPK; outline: as §1
[3] = molecular target: Mitogen-activated protein kinase 11 (Homo sapiens) (UniProt Q15759); assay: Inhibition of MAPK11 assessed as residual activity at 1000 nM
[4] = molecular target: TRAF2 and NCK-interacting protein kinase (Homo sapiens) (UniProt Q9UKE5); assay: Inhibition of KIAA0551 assessed as residual activity at 1000 nM
[5] = molecular target: T2, Serine/threonine-protein kinase 36 (Homo sapiens) (UniProt Q9NRP7); assay: Inhibition of STK36 assessed as residual activity at 1000 nM
T2 sequence (whole entry): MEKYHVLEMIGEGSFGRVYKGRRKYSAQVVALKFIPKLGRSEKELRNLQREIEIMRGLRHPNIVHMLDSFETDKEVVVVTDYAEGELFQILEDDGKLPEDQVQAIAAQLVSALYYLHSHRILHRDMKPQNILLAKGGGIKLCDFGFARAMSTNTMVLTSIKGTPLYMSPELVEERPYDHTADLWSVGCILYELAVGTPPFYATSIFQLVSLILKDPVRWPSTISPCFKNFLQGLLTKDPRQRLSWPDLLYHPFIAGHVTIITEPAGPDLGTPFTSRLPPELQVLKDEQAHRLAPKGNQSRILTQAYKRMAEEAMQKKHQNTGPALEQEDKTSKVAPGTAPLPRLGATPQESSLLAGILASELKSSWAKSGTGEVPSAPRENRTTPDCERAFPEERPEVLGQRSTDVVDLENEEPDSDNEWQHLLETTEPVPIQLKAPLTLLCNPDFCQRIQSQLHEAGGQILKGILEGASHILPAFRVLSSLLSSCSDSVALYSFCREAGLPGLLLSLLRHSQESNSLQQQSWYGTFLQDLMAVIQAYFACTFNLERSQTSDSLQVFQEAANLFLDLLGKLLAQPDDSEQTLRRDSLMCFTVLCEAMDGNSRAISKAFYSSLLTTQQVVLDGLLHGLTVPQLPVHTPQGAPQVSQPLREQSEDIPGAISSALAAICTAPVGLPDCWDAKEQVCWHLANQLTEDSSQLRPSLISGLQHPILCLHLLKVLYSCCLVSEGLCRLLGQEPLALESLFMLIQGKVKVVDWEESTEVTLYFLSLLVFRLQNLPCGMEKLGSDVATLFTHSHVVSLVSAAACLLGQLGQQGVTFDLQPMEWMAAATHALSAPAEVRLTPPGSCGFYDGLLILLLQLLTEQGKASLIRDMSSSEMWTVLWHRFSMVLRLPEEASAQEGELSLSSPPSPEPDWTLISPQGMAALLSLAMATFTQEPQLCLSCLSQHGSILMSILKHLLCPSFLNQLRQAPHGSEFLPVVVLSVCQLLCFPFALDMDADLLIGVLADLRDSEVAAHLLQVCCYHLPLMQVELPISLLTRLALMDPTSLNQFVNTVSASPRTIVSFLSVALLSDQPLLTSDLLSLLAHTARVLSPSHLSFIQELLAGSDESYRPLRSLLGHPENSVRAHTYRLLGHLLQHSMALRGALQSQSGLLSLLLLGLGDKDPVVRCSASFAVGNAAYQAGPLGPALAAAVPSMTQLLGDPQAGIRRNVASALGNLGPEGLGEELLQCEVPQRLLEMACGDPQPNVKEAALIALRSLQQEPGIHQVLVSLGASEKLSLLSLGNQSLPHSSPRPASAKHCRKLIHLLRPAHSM

[6] = molecular target: Proto-oncogene tyrosine-protein kinase Src (Homo sapiens) (UniProt P12931); assay: Inhibition of SRC assessed as residual activity at 1000 nM
[7] = molecular target: Receptor-interacting serine/threonine-protein kinase 2 (Homo sapiens) (UniProt O43353); assay: Inhibition of RIPK2 assessed as residual activity at 1000 nM
[8] = molecular target: T1, Mitogen-activated protein kinase 14; assay: Inhibition of MAPK14 assessed as residual activity at 1000 nM
[9] = molecular target: T3, Cyclin-G-associated kinase (Homo sapiens) (UniProt O14976); assay: Inhibition of GAK assessed as residual activity at 1000 nM
T3 sequence (whole entry): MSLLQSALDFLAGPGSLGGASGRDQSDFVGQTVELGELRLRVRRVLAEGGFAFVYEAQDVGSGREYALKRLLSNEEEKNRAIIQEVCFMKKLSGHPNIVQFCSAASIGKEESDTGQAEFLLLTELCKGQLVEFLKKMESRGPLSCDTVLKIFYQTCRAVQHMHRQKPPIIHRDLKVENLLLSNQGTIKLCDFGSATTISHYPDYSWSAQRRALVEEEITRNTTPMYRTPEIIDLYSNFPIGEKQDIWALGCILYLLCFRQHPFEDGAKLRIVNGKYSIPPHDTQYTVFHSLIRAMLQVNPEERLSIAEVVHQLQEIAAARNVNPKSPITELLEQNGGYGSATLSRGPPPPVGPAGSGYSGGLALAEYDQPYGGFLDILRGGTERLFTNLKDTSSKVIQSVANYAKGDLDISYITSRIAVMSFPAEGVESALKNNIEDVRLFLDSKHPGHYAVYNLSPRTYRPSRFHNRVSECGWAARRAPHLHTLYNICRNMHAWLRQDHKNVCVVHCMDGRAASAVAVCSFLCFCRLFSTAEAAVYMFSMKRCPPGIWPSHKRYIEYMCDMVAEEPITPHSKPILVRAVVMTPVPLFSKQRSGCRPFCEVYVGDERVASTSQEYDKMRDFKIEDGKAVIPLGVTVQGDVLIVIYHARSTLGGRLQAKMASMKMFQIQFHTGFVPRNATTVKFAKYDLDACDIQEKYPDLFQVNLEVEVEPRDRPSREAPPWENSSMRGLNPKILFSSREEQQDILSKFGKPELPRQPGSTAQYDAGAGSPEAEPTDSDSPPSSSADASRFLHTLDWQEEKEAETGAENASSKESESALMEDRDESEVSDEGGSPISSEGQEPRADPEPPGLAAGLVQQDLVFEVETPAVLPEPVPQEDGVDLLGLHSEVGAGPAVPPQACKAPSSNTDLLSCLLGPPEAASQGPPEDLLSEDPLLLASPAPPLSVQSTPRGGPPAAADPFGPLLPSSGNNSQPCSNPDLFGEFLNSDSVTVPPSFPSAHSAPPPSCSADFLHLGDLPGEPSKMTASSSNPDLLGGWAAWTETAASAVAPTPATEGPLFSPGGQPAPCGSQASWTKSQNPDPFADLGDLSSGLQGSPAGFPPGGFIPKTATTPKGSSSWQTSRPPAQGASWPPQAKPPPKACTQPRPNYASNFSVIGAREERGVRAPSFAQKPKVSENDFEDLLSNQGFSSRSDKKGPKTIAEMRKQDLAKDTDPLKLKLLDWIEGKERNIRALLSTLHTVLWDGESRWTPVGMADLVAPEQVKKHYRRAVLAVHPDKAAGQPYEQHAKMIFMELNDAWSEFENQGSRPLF

[10] = molecular target: Protein-tyrosine kinase 6 (Homo sapiens) (UniProt Q13882); assay: Inhibition of PTK6 assessed as residual activity at 1000 nM
[11] = molecular target: Mitogen-activated protein kinase 9 (Homo sapiens) (UniProt P45984); assay: Inhibition of JNK2 assessed as residual activity at 1000 nM
[12] = molecular target: Mitogen-activated protein kinase 10 (Homo sapiens) (UniProt P53779); assay: Inhibition of JNK3 assessed as residual activity at 1000 nM
[13] = molecular target: Mitogen-activated protein kinase 8 (Homo sapiens) (UniProt P45983); assay: Inhibition of JNK1 assessed as residual activity at 1000 nM
[14] = molecular target: Tyrosine-protein kinase FRK (Homo sapiens) (UniProt P42685); assay: Inhibition of FRK assessed as residual activity at 1000 nM
[15] = molecular target: T4, Mitogen-activated protein kinase 12 (Homo sapiens) (UniProt P53778); conditions: 1000 nM
T4 sequence (whole entry): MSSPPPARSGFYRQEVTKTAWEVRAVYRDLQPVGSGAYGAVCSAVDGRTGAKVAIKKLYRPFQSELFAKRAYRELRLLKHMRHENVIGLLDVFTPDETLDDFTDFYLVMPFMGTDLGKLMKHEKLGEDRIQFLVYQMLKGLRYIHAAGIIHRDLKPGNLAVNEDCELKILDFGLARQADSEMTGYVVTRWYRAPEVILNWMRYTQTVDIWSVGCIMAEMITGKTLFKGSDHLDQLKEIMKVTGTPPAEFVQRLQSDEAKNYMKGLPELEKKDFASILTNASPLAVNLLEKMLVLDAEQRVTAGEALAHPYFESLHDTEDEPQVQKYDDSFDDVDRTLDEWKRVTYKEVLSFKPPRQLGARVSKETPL

T1 sequence (Q16539 whole entry): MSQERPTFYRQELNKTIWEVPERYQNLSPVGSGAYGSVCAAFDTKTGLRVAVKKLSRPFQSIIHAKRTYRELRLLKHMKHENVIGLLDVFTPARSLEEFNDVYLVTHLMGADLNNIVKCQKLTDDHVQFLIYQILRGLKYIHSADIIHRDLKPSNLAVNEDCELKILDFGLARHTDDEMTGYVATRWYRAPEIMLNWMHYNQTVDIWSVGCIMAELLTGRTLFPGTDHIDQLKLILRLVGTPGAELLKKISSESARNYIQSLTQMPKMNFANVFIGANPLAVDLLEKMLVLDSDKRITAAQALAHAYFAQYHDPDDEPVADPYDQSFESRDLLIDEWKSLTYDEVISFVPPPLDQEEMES
Chain of TRAF2 and NCK-interacting protein kinase (Homo sapiens) (Q9UKE5 whole entry, looked up): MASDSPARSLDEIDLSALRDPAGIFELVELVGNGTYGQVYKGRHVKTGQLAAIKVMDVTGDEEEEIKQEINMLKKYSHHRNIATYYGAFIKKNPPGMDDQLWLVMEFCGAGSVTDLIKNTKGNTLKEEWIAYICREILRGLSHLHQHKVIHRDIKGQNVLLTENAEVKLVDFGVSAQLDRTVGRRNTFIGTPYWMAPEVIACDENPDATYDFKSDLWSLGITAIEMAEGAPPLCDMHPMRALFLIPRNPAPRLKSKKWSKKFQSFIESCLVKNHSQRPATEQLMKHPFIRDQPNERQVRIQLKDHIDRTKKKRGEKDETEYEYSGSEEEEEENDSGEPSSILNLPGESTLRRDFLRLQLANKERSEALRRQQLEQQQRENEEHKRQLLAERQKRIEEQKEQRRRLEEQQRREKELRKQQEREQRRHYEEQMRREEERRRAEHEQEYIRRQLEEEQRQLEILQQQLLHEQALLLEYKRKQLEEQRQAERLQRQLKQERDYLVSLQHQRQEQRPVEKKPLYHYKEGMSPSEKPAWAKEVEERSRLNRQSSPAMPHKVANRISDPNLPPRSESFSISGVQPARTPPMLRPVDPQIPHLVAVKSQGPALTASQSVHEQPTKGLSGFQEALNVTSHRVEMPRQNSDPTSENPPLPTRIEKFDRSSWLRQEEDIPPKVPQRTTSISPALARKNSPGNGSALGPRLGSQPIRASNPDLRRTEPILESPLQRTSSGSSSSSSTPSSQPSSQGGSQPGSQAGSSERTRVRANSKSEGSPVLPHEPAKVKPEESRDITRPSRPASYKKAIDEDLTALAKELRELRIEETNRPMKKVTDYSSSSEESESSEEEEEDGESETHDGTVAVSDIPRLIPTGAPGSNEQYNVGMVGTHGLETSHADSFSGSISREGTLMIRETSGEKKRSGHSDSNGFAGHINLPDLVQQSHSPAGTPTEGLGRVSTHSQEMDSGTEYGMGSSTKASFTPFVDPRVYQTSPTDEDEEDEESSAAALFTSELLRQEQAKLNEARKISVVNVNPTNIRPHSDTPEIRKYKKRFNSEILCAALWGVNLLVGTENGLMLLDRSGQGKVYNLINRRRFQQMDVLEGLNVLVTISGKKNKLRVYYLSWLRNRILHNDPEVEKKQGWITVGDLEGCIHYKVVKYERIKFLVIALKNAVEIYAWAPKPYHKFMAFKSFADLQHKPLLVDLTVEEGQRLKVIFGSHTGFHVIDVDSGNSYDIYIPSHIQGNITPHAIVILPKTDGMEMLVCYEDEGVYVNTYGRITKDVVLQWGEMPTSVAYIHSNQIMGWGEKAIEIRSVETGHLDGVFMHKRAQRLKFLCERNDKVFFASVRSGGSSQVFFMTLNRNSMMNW
Chain of Receptor-interacting serine/threonine-protein kinase 2 (Homo sapiens) (O43353 whole entry): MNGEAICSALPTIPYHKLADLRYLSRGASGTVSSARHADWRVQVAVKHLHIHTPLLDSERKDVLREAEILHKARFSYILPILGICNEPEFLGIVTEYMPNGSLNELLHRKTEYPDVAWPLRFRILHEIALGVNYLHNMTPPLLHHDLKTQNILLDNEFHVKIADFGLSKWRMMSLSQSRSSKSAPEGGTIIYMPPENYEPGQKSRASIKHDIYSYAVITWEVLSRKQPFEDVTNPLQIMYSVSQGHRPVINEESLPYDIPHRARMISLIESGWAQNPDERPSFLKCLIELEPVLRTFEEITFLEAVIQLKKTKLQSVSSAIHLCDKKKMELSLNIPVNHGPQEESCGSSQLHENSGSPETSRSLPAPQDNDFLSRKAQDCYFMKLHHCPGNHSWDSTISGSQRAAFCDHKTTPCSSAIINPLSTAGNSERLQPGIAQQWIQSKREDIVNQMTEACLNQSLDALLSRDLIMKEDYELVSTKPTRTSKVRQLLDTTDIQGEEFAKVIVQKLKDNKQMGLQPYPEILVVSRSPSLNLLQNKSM
Chain of Mitogen-activated protein kinase 11 (Homo sapiens) (Q15759 whole entry): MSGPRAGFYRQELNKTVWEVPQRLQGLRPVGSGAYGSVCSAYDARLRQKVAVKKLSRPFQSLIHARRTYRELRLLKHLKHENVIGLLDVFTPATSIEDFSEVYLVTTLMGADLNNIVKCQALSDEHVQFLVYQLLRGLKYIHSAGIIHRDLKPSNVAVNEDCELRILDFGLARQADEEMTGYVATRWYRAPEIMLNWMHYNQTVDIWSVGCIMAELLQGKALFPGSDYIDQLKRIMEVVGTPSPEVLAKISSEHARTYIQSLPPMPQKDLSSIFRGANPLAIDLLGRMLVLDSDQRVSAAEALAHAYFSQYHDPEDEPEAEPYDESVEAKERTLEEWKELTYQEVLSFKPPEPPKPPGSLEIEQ
Chain of Mitogen-activated protein kinase 10 (Homo sapiens) (P53779 whole entry): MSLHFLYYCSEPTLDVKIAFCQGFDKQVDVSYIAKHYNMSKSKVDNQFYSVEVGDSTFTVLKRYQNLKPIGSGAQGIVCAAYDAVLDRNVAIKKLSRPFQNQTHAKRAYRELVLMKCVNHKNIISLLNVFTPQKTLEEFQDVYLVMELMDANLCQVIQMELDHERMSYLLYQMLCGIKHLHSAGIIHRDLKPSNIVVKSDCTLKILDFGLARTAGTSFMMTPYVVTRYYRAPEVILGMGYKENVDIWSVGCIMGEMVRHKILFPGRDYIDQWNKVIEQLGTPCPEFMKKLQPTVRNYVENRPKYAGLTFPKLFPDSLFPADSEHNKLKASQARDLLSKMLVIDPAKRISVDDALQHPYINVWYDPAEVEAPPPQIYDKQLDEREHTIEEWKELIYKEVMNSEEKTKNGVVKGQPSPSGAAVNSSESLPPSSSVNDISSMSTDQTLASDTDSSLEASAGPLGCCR
Chain of Proto-oncogene tyrosine-protein kinase Src (Homo sapiens) (P12931 2-536 limits assumed): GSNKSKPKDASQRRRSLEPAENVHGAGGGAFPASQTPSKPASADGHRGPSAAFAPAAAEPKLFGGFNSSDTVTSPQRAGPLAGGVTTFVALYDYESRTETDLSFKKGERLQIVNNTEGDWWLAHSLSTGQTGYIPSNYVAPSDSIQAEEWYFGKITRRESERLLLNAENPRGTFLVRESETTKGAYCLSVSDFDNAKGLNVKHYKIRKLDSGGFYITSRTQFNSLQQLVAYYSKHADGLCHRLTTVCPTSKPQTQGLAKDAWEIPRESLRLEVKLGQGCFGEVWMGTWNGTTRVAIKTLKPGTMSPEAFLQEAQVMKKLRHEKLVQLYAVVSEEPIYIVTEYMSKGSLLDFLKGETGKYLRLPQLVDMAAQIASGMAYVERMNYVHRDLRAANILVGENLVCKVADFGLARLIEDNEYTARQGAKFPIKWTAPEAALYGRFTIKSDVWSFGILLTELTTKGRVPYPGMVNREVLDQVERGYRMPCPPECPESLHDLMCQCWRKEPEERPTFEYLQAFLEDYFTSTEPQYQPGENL
Chain of Protein-tyrosine kinase 6 (Homo sapiens) (Q13882 whole entry, looked up): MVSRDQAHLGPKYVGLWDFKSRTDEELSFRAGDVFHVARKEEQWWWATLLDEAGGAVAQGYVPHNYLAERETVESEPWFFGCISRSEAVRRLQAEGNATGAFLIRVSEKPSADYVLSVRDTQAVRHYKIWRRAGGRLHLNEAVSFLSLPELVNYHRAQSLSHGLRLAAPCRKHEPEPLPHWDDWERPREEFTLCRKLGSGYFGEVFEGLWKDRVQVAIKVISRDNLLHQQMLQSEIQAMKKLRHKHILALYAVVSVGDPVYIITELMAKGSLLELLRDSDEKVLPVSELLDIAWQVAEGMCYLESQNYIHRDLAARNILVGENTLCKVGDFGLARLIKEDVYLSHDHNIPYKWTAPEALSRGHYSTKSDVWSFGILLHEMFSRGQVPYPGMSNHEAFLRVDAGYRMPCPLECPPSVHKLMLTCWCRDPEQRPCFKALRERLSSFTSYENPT
Chain of Tyrosine-protein kinase FRK (Homo sapiens) (P42685 whole entry): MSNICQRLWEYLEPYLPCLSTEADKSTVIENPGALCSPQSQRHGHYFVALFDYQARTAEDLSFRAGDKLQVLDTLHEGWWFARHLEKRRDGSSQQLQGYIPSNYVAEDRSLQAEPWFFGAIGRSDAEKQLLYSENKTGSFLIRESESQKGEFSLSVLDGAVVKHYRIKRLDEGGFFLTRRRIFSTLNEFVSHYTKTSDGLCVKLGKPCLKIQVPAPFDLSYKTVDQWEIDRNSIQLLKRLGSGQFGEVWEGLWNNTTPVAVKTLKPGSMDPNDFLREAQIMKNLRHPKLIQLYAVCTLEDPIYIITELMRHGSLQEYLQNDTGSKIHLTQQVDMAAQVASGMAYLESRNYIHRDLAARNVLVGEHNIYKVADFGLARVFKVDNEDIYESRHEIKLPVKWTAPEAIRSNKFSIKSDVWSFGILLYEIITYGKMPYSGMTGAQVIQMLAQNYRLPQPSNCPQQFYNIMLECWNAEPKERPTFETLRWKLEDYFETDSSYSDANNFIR
Chain of Mitogen-activated protein kinase 9 (Homo sapiens) (P45984 whole entry, looked up): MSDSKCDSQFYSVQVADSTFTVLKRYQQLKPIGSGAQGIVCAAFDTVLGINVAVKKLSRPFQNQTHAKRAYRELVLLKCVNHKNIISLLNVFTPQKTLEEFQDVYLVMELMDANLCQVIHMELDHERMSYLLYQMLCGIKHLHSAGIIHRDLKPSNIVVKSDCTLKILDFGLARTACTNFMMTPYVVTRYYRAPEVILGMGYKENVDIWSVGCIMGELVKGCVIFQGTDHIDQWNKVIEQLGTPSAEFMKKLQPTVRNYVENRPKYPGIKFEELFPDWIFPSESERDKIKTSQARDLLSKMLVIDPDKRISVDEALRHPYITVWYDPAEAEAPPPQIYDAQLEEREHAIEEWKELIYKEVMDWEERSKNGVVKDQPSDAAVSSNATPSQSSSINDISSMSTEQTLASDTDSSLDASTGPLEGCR

| Compound | Ratio IC50 [1] | pIC50 [2] | further results |
| --- | --- | --- | --- |
| COCn1c(-c2ccccc2)nc(-c2ccc(F)cc2)c1-c1ncnc2[nH]cnc12 | 0.01 | 5.52 | – |
| Fc1ccc(-c2nc(-c3ccccc3)[nH]c2-c2ncnc3[nH]ccc23)cc1 | 0.03 | 5.59 | – |
| Fc1ccc(-c2nc(-c3ccccc3)[nH]c2-c2ccnc3[nH]ccc23)cc1 | 0.47 | – | – |
| CS(=O)(=O)c1ccc(-c2nc(-c3ccc(F)cc3)c(-c3ccnc4[nH]c(-c5ccccc5)cc34)[nH]2)cc1 | 3.46 | 7.96 | – |
| Fc1ccc(-c2nc(-c3ccccc3)[nH]c2-c2ccnc3[nH]c(-c4ccccc4)cc23)cc1 | 2.38 | – | – |
| Fc1ccc(-c2[nH]c(-c3ccccc3)nc2-c2ccnc3[nH]c(-c4ccccc4)cc23)cc1 | – | 7.80 | – |
| Oc1ccc(-c2nc(-c3ccc(F)cc3)c(-c3ccnc4[nH]c(-c5ccccc5)cc34)[nH]2)cc1 | 19.7 | – | Activity [3]: 2.5%; Activity [4]: 17%; Activity [5]: 4.8%; Activity [6]: 28%; Activity [7]: 3.2%; Activity [8]: 8.9%; Activity [9]: 7.7% |
| COc1cc(-c2nc(-c3ccnc4[nH]c(-c5ccccc5)cc34)c(-c3ccc(F)cc3)[nH]2)cc(OC)c1OC | – | 6.54 | – |
| Fc1ccc(-c2[nH]c(-c3ccccc3)nc2-c2ccnc3[nH]c(C4CCCCC4)cc23)cc1 | – | 7.82 | – |
| Oc1ccc(-c2nc(-c3ccc(F)cc3)c(-c3ccncc3)[nH]2)cc1 | – | – | inhibition [10]: Active; inhibition [11]: Active; inhibition [12]: Active; inhibition [13]: Active; inhibition [14]: Active; inhibition [3]: Active; inhibition [4]: Active; inhibition [5]: Active; inhibition [7]: Active; inhibition [8]: Active; inhibition [9]: Active; inhibition [15]: Active |
| Fc1ccc(-c2nc(-c3ccccc3)[nH]c2-c2ncnc3[nH]cnc23)cc1 | 0.1 | 6.13 | – |
| COc1ccc(-c2nc(-c3ccc(F)cc3)c(-c3ccnc4[nH]c(-c5ccccc5)cc34)[nH]2)cc1 | 0.67 | – | – |
| Fc1ccc(-c2nc(-c3ccccc3)[nH]c2-c2ccnc3[nH]c(Cc4ccccc4)cc23)cc1 | 0.07 | 6.46 | – |
| Oc1ccc(-c2nc(-c3ccnc4[nH]c(-c5ccccc5)cc34)c(-c3ccc(F)cc3)[nH]2)cc1 | – | 8.52 | – |
| CSc1ccc(-c2nc(-c3ccnc4[nH]c(-c5ccccc5)cc34)c(-c3ccc(F)cc3)[nH]2)cc1 | – | 7.41 | – |
| Fc1ccc(-c2[nH]c(-c3ccccc3)nc2-c2ccnc3[nH]c4ccccc4c23)cc1 | – | 6.82 | – |
| CSc1ccc(-c2nc(-c3ccc(F)cc3)c(-c3ccnc4[nH]c(-c5ccccc5)cc34)[nH]2)cc1 | 0.97 | – | – |
| Fc1ccc(-c2[nH]c(-c3ccccc3)nc2-c2ccncc2)cc1 | 0.33 | – | – |
| COc1ccc(-c2nc(-c3ccnc4[nH]c(-c5ccccc5)cc34)c(-c3ccc(F)cc3)[nH]2)cc1 | – | 7.15 | – |
| C[S+]([O-])c1ccc(-c2nc(-c3ccc(F)cc3)c(-c3ccnc4[nH]c(-c5ccccc5)cc34)[nH]2)cc1 (stereo not given) | 4.75 | – | – |
| Fc1ccc(-c2nc(-c3ccccc3)[nH]c2-c2ccnc3[nH]c(C4CCCCC4)cc23)cc1 | 2.07 | – | – |
| COc1cc(-c2nc(-c3ccc(F)cc3)c(-c3ccnc4[nH]c(-c5ccccc5)cc34)[nH]2)cc(OC)c1OC | 0.12 | – | – |
| C[S+]([O-])c1ccc(-c2nc(-c3ccnc4[nH]c(-c5ccccc5)cc34)c(-c3ccc(F)cc3)[nH]2)cc1 (stereo not given) | – | 8.10 | – |
| Fc1ccc(-c2[nH]c(-c3ccccc3)nc2-c2ccnc3[nH]ccc23)cc1 | – | 6.97 | – |
| COCn1c(-c2ccccc2)nc(-c2ccc(F)cc2)c1-c1ccnc2[nH]ccc12 | 0.18 | 6.35 | – |
| Fc1ccc(-c2nc(-c3ccccc3)[nH]c2-c2ccnc3[nH]c4ccccc4c23)cc1 | 0.55 | – | – |
